Values after ≈ are worked out from the molar mass of the structure shown.
Assays:
[1] = Cytotoxicity against human KB3-1 cells by MTT assay; assay type: functional, cell-based; settings: KB 3-1
Method in brief: (§1)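 MTT assay in 96-well plates, giving IC50. Media: DMEM for KB-3-1, A431, A549 and L929; F12K for PC-3; RPMI for MCF-7; EBM-2 for HUVEC; McCoy's for SKOV-3. All media had 10% FBS, and cells were kept at 37 °C under 10% CO2. Methanol served as negative control and epothilone A as positive control.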

[2] = Cytotoxicity against human SKOV3 cells by MTT assay; assay type: functional, cell-based; settings: SK-OV-3; method in brief: as §1
[3] = test system: MCF7; assay: Cytotoxicity against human MCF7 cells by MTT assay; assay type: functional, cell-based; method in brief: as §1
[4] = test system: L929; assay: Cytotoxicity against mouse L929 cells by MTT assay; assay type: functional, cell-based; method in brief: as §1
[5] = Cytotoxicity against human PC3 cells by MTT assay; assay type: functional, cell-based; settings: PC-3; method in brief: as §1
[6] = test system: Pseudomonas aeruginosa; assay: Antimicrobial activity against Pseudomonas aeruginosa 50071 after 24 to 48 hrs by serial dilution method; assay type: functional
Method in brief: (§2)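 Compounds from 1 mg/mL stock, 2 and 20 μL aliquots, serially diluted 1:1 in 0.15 mL medium in microtiter plates. Shaken at 160 rpm, 30 °C, 24−48 h. MIC is the lowest concentration preventing visible growth.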

[7] = test system: Saccharomyces cerevisiae; assay: Antimicrobial activity against Saccharomyces cerevisiae 70449 after 24 to 48 hrs by serial dilution method; assay type: functional
Method in brief: (§3)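 Yeasts and filamentous fungi tested in MYC medium (1.0% glucose, 1.0% phytone peptone, 50 mM HEPES, pH 7.0). Aliquots of 2 and 20 μL from 1 mg/mL stock, 1:1 serial dilution in 0.15 mL medium in microtiter plates. Incubated at 30 °C with shaking at 160 rpm for 24−48 h. MIC read as the lowest concentration with no visible growth.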

[8] = test system: Paenibacillus polymyxa; assay: Antimicrobial activity against Paenibacillus polymyxa 36 after 24 to 48 hrs by serial dilution method; assay type: functional; method in brief: as §2
[9] = test system: Mycolicibacterium diernhoferi; assay: Antimicrobial activity against Mycobacterium diernhoferi 43542 after 24 to 48 hrs by serial dilution method; assay type: functional; method in brief: as §2
[10] = test system: Escherichia coli; assay: Antimicrobial activity against Escherichia coli 1116 after 24 to 48 hrs by serial dilution method; assay type: functional; method in brief: as §2
[11] = test system: Mucor hiemalis; assay: Antimicrobial activity against Mucor hiemalis 2656 after 24 to 48 hrs by serial dilution method; assay type: functional; method in brief: as §3
[12] = test system: Trichosporon oleaginosus; assay: Antimicrobial activity against Trichosporon oleaginosus 11815 after 24 to 48 hrs by serial dilution method; assay type: functional; settings: Cutaneotrichosporon oleaginosum; method in brief: as §3
[13] = test system: Nocardia sp.; assay: Antimicrobial activity against Nocardia sp. 43069 after 24 to 48 hrs by serial dilution method; assay type: functional; method in brief: as §2
[14] = test system: A549; assay: Cytotoxicity against human A549 cells by MTT assay; assay type: functional, cell-based; method in brief: as §1
[15] = test system: Candida albicans; assay: Antimicrobial activity against Candida albicans 1665 after 24 to 48 hrs by serial dilution method; assay type: functional; method in brief: as §3
[16] = test system: Wickerhamomyces anomalus; assay: Antimicrobial activity against Wickerhamomyces anomalus 6766 after 24 to 48 hrs by serial dilution method; assay type: functional; settings: Hansenula anomala; method in brief: as §3
[17] = test system: Chromobacterium violaceum; assay: Antimicrobial activity against Chromobacterium violaceum 30191 after 24 to 48 hrs by serial dilution method; assay type: functional; method in brief: as §2
[18] = test system: Staphylococcus aureus; assay: Antimicrobial activity against Staphylococcus aureus 346 after 24 to 48 hrs by serial dilution method; assay type: functional; method in brief: as §2
[19] = test system: HUVEC; assay: Cytotoxicity against HUVEC cells by MTT assay; assay type: functional, cell-based; settings: Homo sapiens; method in brief: as §1
[20] = test system: A-431; assay: Cytotoxicity against human A431 cells by MTT assay; assay type: functional, cell-based; method in brief: as §1

Compound	IC50 [1]	IC50 [2]	IC50 [3]	IC50 [4]	IC50 [5]	MIC [6]	MIC [7]	MIC [8]	MIC [9]	MIC [10]	MIC [11]	MIC [12]	MIC [13]	IC50 [14]	MIC [15]	MIC [16]	MIC [17]	MIC [18]	IC50 [19]	IC50 [20]
C/C(=C\c1csc(C)n1)[C@@H]1C[C@@H]2O[C@@H]2CCC[C@H](C)[C@H](O)[C@@H](C)C(=O)C(C)(C)[C@@H](O)CC(=O)O1 [EPOTHILONE A]	0.0096 µM	0.0013 µM	0.0022 µM	0.0077 µM	0.0024 µM	–	–	–	–	–	–	–	–	–	–	–	–	–	–	–
GENTAMICIN	–	–	–	–	–	42 mg/L	–	–	–	–	–	–	–	–	–	–	–	–	–	–
Cc1nc(Cc2ccccc2)c(O)nc1Cc1ccccc1	> 34.5 µM	> 34.5 µM	> 34.5 µM	> 34.5 µM	> 34.5 µM	> 66.6 mg/L	> 66.6 mg/L	> 66.6 mg/L	> 66.6 mg/L	> 66.6 mg/L	> 66.6 mg/L	> 66.6 mg/L	67 mg/L (≈ 231 µM)	> 34.5 µM	> 66.6 mg/L	> 66.6 mg/L	> 66.6 mg/L	> 66.6 mg/L	–	–
COC(=O)[C@H](CCCCN(O)C(=O)/C=C/c1ccccc1)NC(=O)CC(O)(CC(=O)N[C@@H](CCCCN(O)C(=O)/C=C/c1ccccc1)C(=O)OC)C(=O)O	0.05 µM	1.95 µM	0.22 µM	1.82 µM	0.19 µM	> 66.6 mg/L	> 66.6 mg/L	> 66.6 mg/L	> 66.6 mg/L	> 66.6 mg/L	> 66.6 mg/L	66.6 mg/L (≈ 86.6 µM)	> 66.6 mg/L	0.12 µM	33.3 mg/L (≈ 43.3 µM)	> 66.6 mg/L	> 66.6 mg/L	> 66.6 mg/L	0.05 µM	0.1 µM
COC(=O)c1c[nH]c2ccccc12	> 56.8 µM	> 56.8 µM	> 56.8 µM	> 56.8 µM	> 56.8 µM	> 66.6 mg/L	> 66.6 mg/L	> 66.6 mg/L	> 66.6 mg/L	> 66.6 mg/L	> 66.6 mg/L	> 66.6 mg/L	33.3 mg/L (≈ 190 µM)	> 56.8 µM	> 66.6 mg/L	> 66.6 mg/L	> 66.6 mg/L	> 66.6 mg/L	–	–

Reference: ChEMBL document CHEMBL3352732, “Nannozinones and sorazinones, unprecedented pyrazinones from myxobacteria” (J Nat Prod, 2014)
